Experimental data gathered from unrelated publications.
Compare with care: the assays were run in different laboratories.
Target: Activin receptor type-1 (ACVR1, Homo sapiens, UniProt Q04771)
Sequence (Q04771 21-509, as in one of the studies): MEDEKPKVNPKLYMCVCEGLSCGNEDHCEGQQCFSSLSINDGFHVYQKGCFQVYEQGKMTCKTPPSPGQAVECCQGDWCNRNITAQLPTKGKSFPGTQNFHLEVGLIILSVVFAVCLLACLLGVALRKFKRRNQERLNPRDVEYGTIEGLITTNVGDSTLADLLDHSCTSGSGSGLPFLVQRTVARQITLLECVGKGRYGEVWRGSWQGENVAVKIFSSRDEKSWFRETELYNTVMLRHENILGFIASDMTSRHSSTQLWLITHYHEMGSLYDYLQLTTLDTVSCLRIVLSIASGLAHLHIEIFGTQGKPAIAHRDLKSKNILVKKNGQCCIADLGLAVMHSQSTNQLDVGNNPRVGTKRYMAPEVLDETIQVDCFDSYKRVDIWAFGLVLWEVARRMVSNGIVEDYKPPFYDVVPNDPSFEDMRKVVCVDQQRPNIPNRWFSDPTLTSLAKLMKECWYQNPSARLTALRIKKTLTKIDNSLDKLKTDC

Compound | assay | setting | remaining binding [%]
COc1cnc(Nc2cccc(S(N)(=O)=O)c2)nc1N1CCN(c2ccccc2)C(=O)C1 | binding, competition with immobilised ligand | 1 µM | 100
O=C1CCc2cc(Nc3cc(OC4CCOCC4)c([N+](=O)[O-])cc3Cl)ccc2N1 | cell-free assay, competition with immobilised ligand | 1 µM | 100
c1cnn2ncc(-c3ccnc(N4CCC45COC5)n3)c2c1 | binding | 1 µM | 64
COc1cnc(Nc2cccc(S(N)(=O)=O)c2)nc1N1CCN(c2ccccc2)CC1 | binding, competition with immobilised ligand | 1 µM | 100
O=C(c1ccc(Nc2ncc(Cl)c(-c3ccc(Cl)s3)n2)cc1)N1CCC(N2CCCC2)CC1 | binding, competition with immobilised ligand | 1 µM | 41
CN(C)c1nccc(-c2cnc3ncccn23)n1 | binding | 1 µM | 88
FC(F)(F)c1ccc2c(c1)nc(-c1cccnc1)n2C1CC1 | cell-free assay, competition with immobilised ligand | 1 µM | 100
N[C@H]1CCN(c2nccc(-c3cnn4ncccc34)n2)C1 | binding | 1 µM | 85
O=C(c1ccc(Nc2nccc(-c3cc4ccccc4s3)n2)cc1)N1CCC(N2CCCC2)CC1 | binding, competition with immobilised ligand | 1 µM | 26
COc1ncc2cc3ccccc3nc2c1C#N | cell-free assay, competition with immobilised ligand | 5 µM | 100
C[C@@]1(Cc2ccc(C#N)cc2)C(=O)N(c2cc(Cl)cc(Cl)c2)c2ncc(C(=O)NC3(c4nc(C5CCC5)no4)CC3)n21 | cell-free assay, competition with immobilised ligand | 1 µM | 89
FC(F)(F)Oc1cccc(-c2cnc3ccc(-c4ccncc4)nn23)c1 | cell-free assay, competition with immobilised ligand | 5 µM | 8.9
O=C(NCC1CCOCC1)c1n[nH]cc1NC(=O)c1c(F)cccc1F | binding, competition with immobilised ligand | 1 µM | 96
C[C@@H]1CCN(c2nccc(-c3cnn4ncccc34)n2)C1 | binding | 1 µM | 100
O=C(NCCCC1CCCCC1)c1ccc(CNC(=O)c2cnn(-c3ccccc3)c2C(F)(F)F)cc1 | cell-free assay, competition with immobilised ligand | 0.1 µM | 100
O=C(NCCCN1CCOCC1)c1ccc(Nc2ncc(Cl)c(-c3ccc(Cl)s3)n2)cc1 | binding, competition with immobilised ligand | 1 µM | 78
CN(C)c1nccc(-c2cnn3ncccc23)n1 | binding | 1 µM | 90
COc1ccc2c(O[C@@H]3C[C@H]4C(=O)N[C@]5(C(=O)O)CC5/C=C\CCCCC[C@H](NC(=O)OC5CCCC5)C(=O)N4C3)cc(-c3csc(NC(=O)C(C)C)n3)nc2c1C (stereo partly drawn) | cell-free assay, competition with immobilised ligand | 1 µM | 100
CCN1CCN(Cc2ccc(C(=O)Nc3ccc(C)c(Oc4ccc5c(c4)CC(=O)N5)c3)cc2C(F)(F)F)CC1 | binding, competition with immobilised ligand | 1 µM | 100
O=C(O)[C@@H]1[C@@H](Cn2nnc3ccccc3c2=O)CC[C@H]1C(=O)c1ccc(OCCC2CCOCC2)cc1 | cell-free assay, competition with immobilised ligand | 1 µM | 100
COc1ccnn2ncc(-c3ccnc(N(C)C)n3)c12 | binding | 1 µM | 80
